Assay results published in ChEMBL document CHEMBL3804810, “A structural insight into the P1S1 binding mode of diaminoethylphosphonic and phosphinic acids, selective inhibitors of alanine aminopeptidases” (Eur J Med Chem, 2016).
pKi: −log10 of the molar value. Activity calls are given as the source filed them. The calls are words filed in the database; no cut-off is given here.

Experiments:
[1] = target: T1, Cytosol aminopeptidase (Sus scrofa, UniProt P28839); test: Inhibition of porcine kidney leucine aminopeptidase M17 using Leu-AMC as substrate preincubated for 30 to 60 mins followed by substrate addition measured for 15 mins by spectrofluorimetric analysis
T1 sequence (P28839 whole entry): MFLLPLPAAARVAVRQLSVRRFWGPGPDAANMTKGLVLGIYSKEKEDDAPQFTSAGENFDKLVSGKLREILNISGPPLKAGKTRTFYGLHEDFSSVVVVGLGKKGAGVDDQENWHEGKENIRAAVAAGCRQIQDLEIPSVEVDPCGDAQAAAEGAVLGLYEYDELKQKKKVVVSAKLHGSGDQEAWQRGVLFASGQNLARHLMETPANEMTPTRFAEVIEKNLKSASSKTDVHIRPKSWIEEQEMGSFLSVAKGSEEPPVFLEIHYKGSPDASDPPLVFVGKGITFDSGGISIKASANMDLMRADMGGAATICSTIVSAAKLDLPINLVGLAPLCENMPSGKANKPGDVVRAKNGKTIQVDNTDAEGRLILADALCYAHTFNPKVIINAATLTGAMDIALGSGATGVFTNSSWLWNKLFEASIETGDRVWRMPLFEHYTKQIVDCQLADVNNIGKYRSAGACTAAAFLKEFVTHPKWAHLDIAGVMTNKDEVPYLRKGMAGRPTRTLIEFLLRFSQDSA
Summary of the method: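 Inhibitor concentrations were tested up to 800 μM against the porcine kidney enzyme. Values are reported as inhibition constants (Ki).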

[2] = Inhibition of recombinant Neisseria meningitidis N-terminal His6-tagged alanyl aminopeptidase M1 expressed in Escherichia coli BL21 cells using Ala-AMC as substrate preincubated for 30 to 60 mins followed by substrate addition measured for 15 mins by spectrofluorimetric analysis
[3] = target: T1, Cytosol aminopeptidase; test: Inhibition of porcine kidney leucine aminopeptidase M17 using L-leucine p-nitro-anilide as substrate by spectrophotometric analysis
[4] = target: T2, Cytosol aminopeptidase (Sus scrofa) (UniProt P28839); test: Inhibition of porcine kidney leucine aminopeptidase M17 using Leu-AMC as substrate up to 0.8 mM preincubated for 30 to 60 mins followed by substrate addition measured for 15 mins by spectrofluorimetric analysis
T2 sequence (whole entry): T1 sequence (P28839 whole entry)

NC(CNCCN1CCNCC1)P(=O)(O)O (stereo not drawn)
pKi [1]: 4.25

CNCC(N)P(=O)(O)O (stereo not drawn)
pKi [2]: 4.53

NC(CNCC1CCNCC1)P(=O)(O)O (stereo not drawn)
pKi [1]: 4.16

Nc1ccc(CNCC(N)P(=O)(O)O)cc1 (stereo not drawn)
pKi [1]: 5.15

NCC(N)P(=O)(O)CC(Cc1ccccc1)C(=O)O (stereo not drawn)
pKi [1]: 4.19

NC(CNC1CCCCCC1)P(=O)(O)CC(Cc1ccccc1)C(=O)O (stereo not drawn)
pKi [1]: 4.62

NCc1ccc(CNCC(N)P(=O)(O)O)cc1 (stereo not drawn)
pKi [1]: 4.58

NC(CNCC1CCCO1)P(=O)(O)O (stereo not drawn)
pKi [1]: 4.16

NC(CNC1CCCCCC1)P(=O)(O)O (stereo not drawn)
pKi [1]: 4.68

CCCCCCNCC(N)P(=O)(O)O (stereo not drawn)
pKi [1]: 3.92

NCC(N)P(=O)(O)O (stereo not drawn)
pKi [2]: 6.23

COc1ccc(CCNCC(N)P(=O)(O)CC(Cc2ccccc2)C(=O)O)cc1 (stereo not drawn)
pKi [1]: 4.68

CN(C)CCNCC(N)P(=O)(O)O (stereo not drawn)
pKi [2]: 4.59
pKi [1]: 4.14

NC(CNC1CCCCC1)P(=O)(O)CC(Cc1ccccc1)C(=O)O (stereo not drawn)
pKi [1]: 4.55

COc1ccc(CNCC(N)P(=O)(O)O)cc1 (stereo not drawn)
pKi [1]: 4.58

CC(C)CNCC(N)P(=O)(O)CC(Cc1ccccc1)C(=O)O (stereo not drawn)
pKi [1]: 4.82

NC(CNCc1ccccc1)P(=O)(O)O (stereo not drawn)
pKi [3]: 3.46

NC(CNCCc1ccccc1)P(=O)(O)O (stereo not drawn)
pKi [1]: 3.97

NC1CCCCC1NCC(N)P(=O)(O)O (stereo not drawn)
pKi [1]: 3.62

CC(C)(C)c1ccc(CNCC(N)P(=O)(O)O)cc1 (stereo not drawn)
pKi [1]: 4.15

CCCNCC(N)P(=O)(O)CC(Cc1ccccc1)C(=O)O (stereo not drawn)
pKi [1]: 4.68

COc1ccc(CCNCC(N)P(=O)(O)O)cc1 (stereo not drawn)
pKi [1]: 4.71

NC(CN1CCCCC1)P(=O)(O)O (stereo not drawn)
pKi [3]: 2.85

NCCNCC(N)P(=O)(O)O (stereo not drawn)
pKi [1]: 3.54

CC(NCC(N)P(=O)(O)O)c1ccccc1 (stereo not drawn)
pKi [3]: 3.22

NC(CN1CCOCC1)P(=O)(O)O (stereo not drawn)
inhibition [4]: inactive

NC(CCC1CCCCC1)P(=O)(O)O (stereo not drawn)
pKi [1]: 6.68
